Test results published in ChEMBL document CHEMBL4145471, “New 1,5 and 2,5-disubstituted tetrazoles-dependent activity towards surface barrier of Candida albicans” (Eur J Med Chem, 2018).

Tests used:
Candida albicans [1] = assay: Antifungal activity against Candida albicans ATCC 90028 at 0.5 ug/ml after 18 hrs relative to control; assay type: functional
Outline: (§1)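 Planktonic broth microdilution per M27-A3 in MOPS-buffered RPMI 1640 (pH 7.0), final inoculum 1.8×10^3 cells/mL, compounds 0.0313–16 µg/mL from 1600 µg/mL stocks in ethanol or DMSO. Incubated at 35°C without agitation; OD405 read at 18 and 48 h. % inhibition was derived from test, sterility (no inoculum) and solvent growth-control wells. Amphotericin B at 0.5 µg/mL served as the 100% control.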

Candida albicans [2] = assay: Antifungal activity against Candida albicans ATCC 90028 assessed as inhibition of metabolic activity at 1.25 ug/ml after 48 hrs in presence of 80 ug/ml fluconazol by XTT assay relative to control; assay type: functional; settings: values are per cent of control
Outline: (§2)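 Checkerboard against strain ATCC 90028, inoculum per M27-A3: fluconazole 80-1.25 µg/mL on one axis, tetrazole 80-1.25 µg/mL on the other. Plates at 35°C for 48 h, then XTT metabolic reduction read at 475 nm (660 nm reference). Activity is the drop in mean absorbance against untreated growth control. FICs and their summed FIC index are taken at 50% reduction in metabolic activity.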

Candida albicans [3] = assay: Antifungal activity against Candida albicans ATCC 90028 assessed as metabolic activity at 20 ug/ml after 48 hrs in presence of 2.5 ug/ml fluconazol by XTT assay relative to control
Candida albicans [4] = assay: Synergistic antifungal activity against Candida albicans ATCC 90028 at 40 ug/ml after 48 hrs in presence of 1.25 ug/ml fluconazol by checkerboard assay relative to control; assay type: functional
Outline: (§3)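 Checkerboard in C. albicans ATCC 90028, inoculum prepared per CLSI M27-A3 in RPMI. Fluconazole serially diluted 80-1.25 µg/mL across the plate against the partner compound at 80-1.25 µg/mL final. Incubated 48 h at 35°C. Metabolic activity read by XTT reduction at 475 nm (660 nm reference), given as % of the untreated growth control.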

Candida albicans [5] = assay: Synergistic antifungal activity against Candida albicans ATCC 90028 at 5 ug/ml after 48 hrs in presence of 5 ug/ml fluconazol by checkerboard assay relative to control; assay type: functional; settings: ATCC 90028, 48 h, read-out: GI; outline: as §3
Candida albicans [6] = assay: Synergistic antifungal activity against Candida albicans ATCC 90028 at 10 ug/ml after 48 hrs in presence of 40 ug/ml fluconazol by checkerboard assay relative to control; assay type: functional
Outline: (§4)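 Checkerboard per M27-A3 against ATCC 90028: fluconazole at 80–1.25 µg/mL horizontally and partner compound at 80–1.25 µg/mL vertically, 100 µL yeast inoculum per well, 35°C for 48 h. After 48 h, metabolic activity was measured by XTT reduction at 475 nm (660 nm reference) relative to untreated growth control. FIC index is the sum of the FICs; <1 was defined as synergism and >1 as antagonism.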

Candida albicans [7] = assay: Antifungal activity against Candida albicans ATCC 90028 assessed as metabolic activity at 80 ug/ml after 48 hrs in presence of 40 ug/ml fluconazol by XTT assay relative to control
Candida albicans [8] = assay: Antifungal activity against Candida albicans ATCC 90028 assessed as inhibition of metabolic activity at 1.25 ug/ml after 48 hrs in presence of 5 ug/ml fluconazol by XTT assay relative to control; assay type: functional; settings: values are per cent of control; outline: as §2
Candida albicans [9] = assay: Synergistic antifungal activity against Candida albicans ATCC 90028 at 1.25 ug/ml after 48 hrs in presence of 20 ug/ml fluconazol by checkerboard assay relative to control; assay type: functional; outline: as §4
Candida albicans [10] = assay: Antifungal activity against Candida albicans ATCC 90028 at 0.25 ug/ml after 48 hrs relative to control; assay type: functional
Outline: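 Fluconazole (water stock, diluted in RPMI 1640) tested by CLSI M27-A3 broth microdilution against C. albicans ATCC 90028. Inoculum 1.8×10^3 cells/mL in RPMI 1640 buffered with MOPS, pH 7.0. Incubation at 35°C without agitation, read at 18 and 48 h. Growth by OD405 and visually; inhibition % calculated against solvent growth-control wells after subtracting sterility-control wells.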

Candida albicans [11] = assay: Antifungal activity against Candida albicans ATCC 90028 assessed as metabolic activity at 40 ug/ml after 48 hrs in presence of 1.25 ug/ml fluconazol by XTT assay relative to control
Candida albicans [12] = assay: Synergistic antifungal activity against Candida albicans ATCC 90028 at 2.5 ug/ml after 48 hrs in presence of 10 ug/ml fluconazol by checkerboard assay relative to control; assay type: functional
Outline: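 Checkerboard microdilution (M27-A3) on C. albicans ATCC 90028 in RPMI 1640: fluconazole (80-1.25 µg/mL) crossed with tetrazole (80-1.25 µg/mL final), incubated at 35°C for 48 h. Growth by OD405 at 18 and 48 h, endpoint taken as 100% inhibition. FIC index = sum of the two agents' FICs; <1 synergism, >1 antagonism.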

Candida albicans [13] = assay: Synergistic antifungal activity against Candida albicans ATCC 90028 at 5 ug/ml after 48 hrs in presence of 1.25 ug/ml fluconazol by checkerboard assay relative to control; assay type: functional; outline: as §3
Candida albicans [14] = assay: Antifungal activity against Candida albicans ATCC 90028 assessed as metabolic activity at 20 ug/ml after 48 hrs in presence of 1.25 ug/ml fluconazol by XTT assay relative to control
Candida albicans [15] = assay: Fungicidal activity against Candida albicans ATCC 90028 at 16 ug/ml after 48 hrs by M27-A3 microdilution method; assay type: functional
Outline: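 After 48 h at 35°C in M27-A3 microdilution plates (compound at 16 µg/mL), 50 µL aliquots from treated and solvent-control wells were diluted 10^4 in PBS and plated on drug-free Sabouraud dextrose agar, then incubated 48 h at 35°C. Reduction R = lg CFU/mL control − lg CFU/mL treated; R ≥ 3 defined as fungicidal.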

Candida albicans [16] = assay: Synergistic antifungal activity against Candida albicans ATCC 90028 at 40 ug/ml after 48 hrs in presence of 80 ug/ml fluconazol by checkerboard assay relative to control; assay type: functional; outline: as §3
Candida albicans [17] = assay: Antifungal activity against Candida albicans ATCC 90028 at 1 ug/ml after 18 hrs relative to control; assay type: functional; outline: as §1
Candida albicans [18] = assay: Synergistic antifungal activity against Candida albicans ATCC 90028 at 20 ug/ml after 48 hrs in presence of 5 ug/ml fluconazol by checkerboard assay relative to control; assay type: functional; outline: as §3
Candida albicans [19] = assay: Synergistic antifungal activity against Candida albicans ATCC 90028 at 1.25 ug/ml after 48 hrs in presence of 40 ug/ml fluconazol by checkerboard assay relative to control; assay type: functional; outline: as §4
Candida albicans [20] = assay: Antifungal activity against Candida albicans ATCC 90028 at 8 ug/ml after 48 hrs relative to control; assay type: functional; outline: as §1

SMILES | Activity (Candida albicans [1]) [%] | residual activity (Candida albicans [2]) [%] | Metabolic activity (Candida albicans [3]) [%] | growth inhibition (GI) (Candida albicans [4]) [%] | inhibition of growth at 5 µg/mL (Candida albicans [5]) [%] | growth inhibition (GI) (Candida albicans [6]) [%] | Metabolic activity (Candida albicans [7]) [%] | residual activity (Candida albicans [8]) [%] | growth inhibition (GI) (Candida albicans [9]) [%] | Activity (Candida albicans [10]) [%] | Metabolic activity (Candida albicans [11]) [%] | growth inhibition (GI) (Candida albicans [12]) [%] | growth inhibition (GI) (Candida albicans [13]) [%] | Metabolic activity (Candida albicans [14]) [%] | Activity (Candida albicans [15]) [log10CFU/ml] | growth inhibition (GI) (Candida albicans [16]) [%] | Activity (Candida albicans [17]) [%] | growth inhibition (GI) (Candida albicans [18]) [%] | growth inhibition (GI) (Candida albicans [19]) [%] | Activity (Candida albicans [20]) [%]
Cc1ccc(-c2nnn(CCCN3CCOCC3)n2)cc1 | 98.99 | 100 | 71.88 | 99.57 | 98.7 | 98.78 | 100 | 100 | 99.46 | 98.68 | 40.06 | 99.09 | 98.77 | 76.07 | 0.56 | 99.59 | 57.6 | 98.27 | 99.36 | 99.39
CCOC(=O)CCn1nnc(-c2ccccc2)n1 | 98.97 | 66.82 | 80.61 | 99.56 | 99.1 | 99.34 | 97.37 | 100 | 99.65 | 98.7 | 66.6 | 99.49 | 99.71 | 90.68 | 0.33 | 99.58 | 85.06 | 98.72 | 99.46 | 98.86
ClCCCn1nnnc1-c1ccccc1Cl | 98.4 | 62.42 | 81.5 | 99.93 | 98.8 | 99.29 | 89.73 | 100 | 99.58 | 99.62 | 13.59 | 99.75 | 99.79 | 0 | 0.18 | 99.54 | 93.49 | 99.02 | 99.16 | 99.06
